{"data": "Assay results of several laboratories", "target": "Cytochrome P450 3A4 (CYP3A4, Homo sapiens, UniProt P08684)", "note": "Protocols differ between the studies behind these lines."}
{"SMILES": "CC1(C)CCC2(CC1)N[C@@H](C(=O)N[C@@H]1CC[C@@H](C(N)=O)OC1)[C@H](c1ccnc(Cl)c1F)[C@]21C(=O)Nc2cc(Cl)ccc21", "test": "enzyme activity, inhibitor", "system": "human, liver microsomes", "conditions": "with preincubation, midazolam probe", "measurement": "kinact", "value": "0.00103 s⁻¹"}
{"SMILES": "O=C(N[C@H](Cc1c[nH]c2ccccc12)C(=O)Nc1ccncc1)c1ccc(-c2cc(F)ccc2F)cc1F", "test": "enzyme activity, inhibitor", "system": "human, liver microsomes", "conditions": "1 µM", "measurement": "inhibition", "value": "74%"}
{"SMILES": "CCN(Cc1cnc2nc(N)nc(N)c2n1)c1ccc(C(=O)N2CCC(C(=O)OC)CC2)cc1", "test": "enzyme activity, inhibitor, luciferase", "conditions": "10 µM", "measurement": "inhibition", "value": "-13.9%"}
{"SMILES": "CC(=O)c1cccc(OCc2cc(C(=O)N(C)[C@@H](C)c3ccccn3)no2)c1", "test": "enzyme activity, inhibitor", "system": "human, liver microsomes", "measurement": "IC50", "value": "27 µM"}
{"SMILES": "CC(C)(C)OC(=O)N[C@H](CSCCC(=O)NCc1cccnc1)CC1CCCCC1", "test": "thermal stability", "measurement": "ΔTm", "value": "-2 °C"}
{"SMILES": "COc1cc2c(c(OC)c1OC)-c1c(cc3c(c1OC)OCO3)[C@H](OC(=O)c1ccccc1)[C@@](C)(O)[C@@H](C)C2", "test": "enzyme activity, inhibitor", "conditions": "15 min, pH 7.4", "measurement": "IC50", "value": "25 µM"}
{"SMILES": "CCc1cc(/C(C)=N/OCc2ccc(C3CCCCC3)c(C(F)(F)F)c2)ccc1CN1CC(C(=O)O)C1", "test": "enzyme activity, inhibitor", "system": "human, liver microsomes", "conditions": "200 µM, 20 min, testosterone probe", "measurement": "inhibition", "value": "72.7%"}
{"SMILES": "COC(=O)C1CCN(C(=O)c2ccc(N(CCO)Cc3cnc4nc(N)nc(N)c4n3)cc2)CC1", "test": "enzyme activity, inhibitor, luciferase", "conditions": "10 µM", "measurement": "inhibition", "value": "-27.6%"}
{"SMILES": "NCCCCCC(=O)NCc1cccnc1", "test": "thermal stability", "measurement": "ΔTm", "value": "-0.2 °C"}
{"SMILES": "COC(=O)C1CCN(C(=O)Cc2ccc(NCc3cnc4nc(N)nc(N)c4n3)cc2)CC1", "test": "enzyme activity, inhibitor, luciferase", "conditions": "10 µM", "measurement": "inhibition", "value": "-1.83%"}
{"SMILES": "C=CC(=O)Nc1cc(Nc2nccc(Nc3cc(Cl)c(F)cc3C(C)(C)O)n2)c(OC)cc1N1CC[C@@H](N(C)C)C1", "test": "enzyme activity, inhibitor", "system": "human, liver microsomes", "conditions": "10 µM", "measurement": "inhibition", "value": "24.3%"}
{"SMILES": "CC(C)(C)OC(=O)N[C@H](CSCCC(=O)NCc1cccnc1)Cc1c[nH]c2ccccc12", "test": "thermal stability", "measurement": "ΔTm", "value": "0.2 °C"}
{"SMILES": "CCOC(=O)C1CCN(C(=O)c2ccc(N(CC)Cc3cnc4nc(N)nc(N)c4n3)cc2)CC1", "test": "enzyme activity, inhibitor, luciferase", "conditions": "10 µM", "measurement": "inhibition", "value": "-13.6%"}
